High-throughput results from PubChem.
MsrA inh: inhibits bovine methionine sulfoxide reductase A; 0.75% of 360,000 active; purified bovine MsrA, absorbance read-out; AID 651718; inhibition, % at 15.5 µM; in the data active means inhibition above about 4.5%
AI-2 QS mod: Vibrio harveyi AI-2 quorum sensing modulation. Vibrio harveyi JMH597 AI-2 luminescence/OD600 ratio, 9 h; hits give low values; strain lacks LuxN and CqsS sensors; 0 = neutral-control median. activity change, % at 7.5 µM. 0.4% of 300,000 active. AID 2094; in the data active means activity change below about -75%, passing the limit was not always enough;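 further: luminescence divided by OD600 gain over 9 h not by final OD600 alone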
TbMetRS inhib: Trypanosoma brucei MetRS inhibition | AID 624268 | inhibition, % at 11.9 µM | purified T. brucei MetRS, ATP depletion, Kinase-Glo luminescence | 0.4% of 360,000 active;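 active means inhibition above a per-plate cutoff of the control wells' mean inhibition plus 3 SD, cut at about 5.5% in these data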
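Dosing: 11.9 µM single point; system: parasite MetRS enzyme; technique: luminescence of leftover ATP; times: 15 min enzyme-compound preincubation, 2 h reaction, 10 min detection, 25 °C; replicates: each compound tested once; read-out basis: percent inhibition relative to median high and low control wells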
MsrA act: activators of bovine methionine sulfoxide reductase A; activation, % at 10.6 µM; 0.3% of 360,000 active; purified bovine MsrA, absorbance read-out; AID 602163; in the data active means activation above about 7.5%
HTR2A ag: agonists of mouse serotonin 5-HT2A receptor (HTR2A); P35363; 0.66% of 360,000 active; CHO-K1 mHTR2A beta-arrestin complementation, luminescence; percent of 30 µM serotonin response; activation, % at 7.6 µM;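 active means activation above a run cutoff, the mean activation of all tested compounds plus 3 SD, cut at about 14% in these data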
AHR activator: activators of human aryl hydrocarbon receptor | AHR-responsive luciferase reporter cells, luminescence | AID 2796 | 2.5% of 320,000 active | activation, % at 5 µM; in the data active means activation above about 47%
Target sequence (P35869 whole entry, looked up): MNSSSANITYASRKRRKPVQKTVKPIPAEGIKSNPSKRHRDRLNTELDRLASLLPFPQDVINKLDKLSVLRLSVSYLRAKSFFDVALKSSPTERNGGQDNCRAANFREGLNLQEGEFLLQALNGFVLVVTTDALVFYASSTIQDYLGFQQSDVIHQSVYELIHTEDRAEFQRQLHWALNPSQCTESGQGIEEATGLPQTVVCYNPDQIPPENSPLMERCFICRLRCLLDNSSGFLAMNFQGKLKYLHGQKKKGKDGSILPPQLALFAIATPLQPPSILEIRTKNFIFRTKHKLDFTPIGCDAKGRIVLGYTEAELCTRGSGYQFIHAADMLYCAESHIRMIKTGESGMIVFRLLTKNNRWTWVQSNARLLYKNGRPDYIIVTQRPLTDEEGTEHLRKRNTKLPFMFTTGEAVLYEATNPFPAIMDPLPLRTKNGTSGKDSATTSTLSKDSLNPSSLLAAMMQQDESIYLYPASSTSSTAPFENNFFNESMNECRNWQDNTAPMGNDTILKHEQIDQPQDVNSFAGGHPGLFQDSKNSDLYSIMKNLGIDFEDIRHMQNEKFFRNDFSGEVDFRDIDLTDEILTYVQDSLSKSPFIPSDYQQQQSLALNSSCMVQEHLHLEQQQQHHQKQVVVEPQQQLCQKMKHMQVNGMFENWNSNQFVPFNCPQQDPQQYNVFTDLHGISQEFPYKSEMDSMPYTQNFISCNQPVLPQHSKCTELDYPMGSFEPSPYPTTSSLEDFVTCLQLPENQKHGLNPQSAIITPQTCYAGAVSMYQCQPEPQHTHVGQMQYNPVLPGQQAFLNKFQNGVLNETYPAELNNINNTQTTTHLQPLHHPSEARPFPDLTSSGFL
Of the large screens only hits and unclear results are named; the others gave an inactive call. An excerpt weighted towards active compounds, which were near 4.4% of everything screened.

O=c1ccsc2ccccc12	none (no result: AI-2 QS mod, AHR activator)
COC(=O)C1C(O)C(C)C(O)C(C)(O)/C=C\C=C(/C)C(=O)Nc2c(C)c(OC(C)=O)c3c(c2O)C(=O)C(C)=C2OCOC(=C23)/C(C)=C/C(C)(O)C(O)C(C)C1O (centres undefined)	AI-2 QS mod -160
Nc1nc(Cl)nc2c1ncn2C1CC(O)C(CO)O1 (centres undefined)	AI-2 QS mod -91.3
O=C(N/N=C/C=C\c1ccccc1)c1cnccn1	none
CCN(CC(=O)Nc1ccccc1C(F)(F)F)C(=O)c1ccc2[nH]c3c(c2c1)CC(C)CC3 (centres undefined)	none
O=C(O)C1=C[C@H](c2ccc(C(F)(F)F)cc2)C[C@H](OCCCCO)O1	none
Cc1nn(-c2ccccc2)c(Cl)c1/C=N/Nc1nc2ccccc2[nH]1	none
COc1ccc(-c2nnc(SCC(=O)NCc3ccco3)o2)cc1	none
CCCCOC(=O)c1cc(-c2ccc(/C=N/n3cnnc3)o2)ccc1Cl	none
Cn1ncc2c(Nc3ccc(Cl)c(Cl)c3)ncnc21	none
O=c1cc[nH]c2cccc(Cc3ccccc3)c12	TbMetRS inhib 21
COc1ccc(CNc2ncc(-c3ccc(F)cc3)n2C)c2ccccc12	AHR activator 61
O=C(O)c1ccc(N/N=C/c2ccc(-c3cc(Cl)ccc3Cl)o2)cc1	AI-2 QS mod -80.2
Cc1nnc(N2C(=O)c3cccc4cccc(c34)C2=O)s1	AHR activator 68
Cc1ccc(OCC(=O)Nc2nnc(S(=O)(=O)N3CCC(C)CC3)s2)cc1	none
CCOc1ncccc1C(=O)Nc1cccc(-c2nc3cccnc3s2)c1	AHR activator 50.1
Clc1ccccc1CSc1cnnc2ccccc12	none (no result: AI-2 QS mod, AHR activator)
COc1ccccc1NS(=O)(=O)c1cccc(C(=O)NNC(=O)C(C)NC(=O)c2ccco2)c1 (centres undefined)	none (no result: AI-2 QS mod)
Cc1ccc(NC(=O)c2cc([N+](=O)[O-])ccc2NCc2cccnc2)cc1Cl	AHR activator 51
O/N=C/c1cn(-c2ccccc2)nc1-c1cccnc1	AHR activator 51
CSc1ncccc1C(=O)OCC(=O)Nc1ccc(N2CCOCC2)cc1	none (no result: AI-2 QS mod)
C#Cc1cccc(Nc2nc(NC(C)C)nc3ccsc23)c1	none (no result: AI-2 QS mod, AHR activator)
Nc1nc(NCc2ccccc2)nc(Nc2ccc(F)cc2)c1[N+](=O)[O-]	AHR activator 103.3
CCOC(=O)N1CCC(Nc2c(Nc3cccc(CC)c3)c(=O)c2=O)CC1	MsrA inh 4.6
CC(=O)c1ccc(NC(=O)CNCc2cccs2)cc1	none
CC(=O)OCCNc1nc(-c2ccccc2)nc2ccccc12	AHR activator 58.0
O=C1N(CCCCN2C(=O)C3(OCCO3)c3ccccc32)c2ccccc2C12OCCO2	AHR activator 60
Cn1c(=N)n(CC(=O)c2cccs2)c2ccccc21	AHR activator 49
Cn1c(/C(C#N)=C(\O)c2ccc(Br)s2)nc2ccccc21	AHR activator 52
Cc1ccc(NS(=O)(=O)c2cccc(C(=O)NNC(=O)c3cccn3C)c2)c(C)c1	none
C#CCNC(=O)c1cc2cccnc2nc1N	none (no result: AI-2 QS mod, TbMetRS inhib, MsrA act, HTR2A ag, AHR activator)
CCc1nc2ccc(C(=O)N(C)Cc3ccco3)cn2c1N(CC)Cc1cccc(Br)c1	none (no result: AI-2 QS mod, AHR activator)
COc1ccccc1/C=C/C=N/NC(=O)CCn1nnc2ccccc21	AHR activator 66
Cc1cc(C)n(-c2ccc(C(=O)OCC(=O)Nc3ccccc3F)cc2)n1	none (no result: AI-2 QS mod)
COc1cc(OC)cc(C(=O)Nc2cc(NC(=O)c3ccco3)ccc2OC)c1	AHR activator 55
Cc1cc(C)nc(NS(=O)(=O)c2ccc(NS(=O)(=O)c3ccccc3)cc2)n1	none
Clc1ccc(-c2nc3nc4ccccc4nc3n2Cc2ccco2)cc1	AHR activator 52.6 (no result: AI-2 QS mod)
O=S1(=O)CC(N2CCSCC2)CN1Cc1cn(Cc2ccc(C(F)(F)F)cc2)nn1 (centres undefined)	none (no result: AI-2 QS mod, AHR activator)
CN1C(=O)[C@@]2(O[C@H]3C=CC=CN3C3=C2C(=O)CCC3)c2cc([N+](=O)[O-])ccc21	none (no result: AI-2 QS mod, TbMetRS inhib, MsrA act, HTR2A ag, AHR activator)
Cc1ccccc1C(=O)N1CCN(C(=O)C(=O)c2cccc(C(F)(F)F)c2)CC1	none (no result: AI-2 QS mod, TbMetRS inhib, MsrA act, HTR2A ag, AHR activator)
Cc1cccc(OCC(=O)O/N=C(\N)c2ccccn2)c1C	AI-2 QS mod -93
Cc1ccc(C)c(NC(=O)CN(C)C(=O)c2cccc(S(=O)(=O)N(C)C)c2)c1	none
O=C(CSc1ccc2ccccc2n1)NCc1ccc2c(c1)OCO2	AHR activator 63.8
Cc1ccc(C)c(CSc2nnc(-c3cccnc3)o2)c1	AI-2 QS mod -79.6
Cc1[nH]n(C(N)=S)c(=O)c1N=Nc1ccc2ccccc2c1	none (no result: AHR activator)
COc1ccc(-c2c(-c3ccsc3)oc3ccc(N4CCOCC4)cc23)cn1	AHR activator 58.7
Cc1cccc(C)c1OCc1cc(C(=O)N(C)Cc2cc(C3CC3)n[nH]2)no1	none
COc1ccc(-c2nc(C)c(C(C)=O)n2O)cc1OC	AHR activator 48
[N-]=[N+]=NCC/C=C\C1NS(=O)(=O)OCC1O (centres undefined)	none
Nc1nc(-c2ccccc2)c(N=Nc2ccccc2Cl)s1	none
C/C(=N\Nc1ccc(C)c(Cl)c1)c1cccnc1	AHR activator 54.1
CC12CC3CC(C)(C1)CC(C(=O)NCc1cccnc1)(C3)C2	none
O=c1[nH]c(/C=C\c2ccc(O)cc2)nc(O)c1[N+](=O)[O-]	none
NC(=O)c1cc([N+](=O)[O-])c(Cl)cc1NCc1cccnc1	AHR activator 58 (no result: AI-2 QS mod)
Cc1ncsc1CCC(=O)N1CCCC(Nc2ccc(F)c(F)c2)C1 (centres undefined)	none
Cc1ccc(N=Nc2c(C)[nH]n(C(N)=S)c2=O)cc1C	AHR activator 51
O=C(CCN1C(=O)/C(=C\c2cccc(Br)c2)SC1=S)N1CCOCC1	none
CCCC(=O)Nc1nc2c(s1)COc1ccccc1-2	none
O=C(N[C@H](C(=O)N1CCC[C@H]1C(=O)NCCc1ccccc1Cl)c1ccccc1)c1ccc(Cl)cc1Cl	none (no result: AI-2 QS mod, TbMetRS inhib, MsrA act, HTR2A ag, AHR activator)
COc1ccccc1-n1cc2c([N+](=O)[O-])cc([N+](=O)[O-])cc2n1	none
COC(=O)c1ccc(CNC(=O)C23CC4CC(CC(C4)C2)C3)cc1	none
COc1ccc(C)cc1Nc1n[n+](-c2ccccc2)c(-c2ccc(C(=O)O)cc2)s1	AHR activator 48
CCN1C(=O)N(C(C)=O)[C@@H]2C[C@H](C(=O)N3CCCC3)[C@H](C)[C@H](c3ccccc3)C[C@@H]21	none (no result: AI-2 QS mod, TbMetRS inhib, MsrA act, HTR2A ag, AHR activator)
Nc1nc(-c2ccc(Cl)cc2)nc(-c2ccc(Cl)cc2)n1	AHR activator 70
